# Experimental data published in ChEMBL document CHEMBL4028832, “Design and synthesis of 1,2,3-triazolo-phenanthrene hybrids as cytotoxic agents” (Bioorg Med Chem Lett, 2017).
# pIC50: −log10 of the molar value. Calls of active or inactive are those of the source. The calls are words filed in the database; no cut-off is given here.
# Tests used:
# [1] = system: DU-145; assay: Cytotoxicity against human DU145 cells after 48 hrs by MTT assay; type: functional, cell-based; settings: DU-145, 48 h
# In short: (§1)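 The human cancer lines and mouse 4T1 breast cells were treated with compound for 48 h and assessed by MTT assay. IC50 is the concentration giving 50% inhibition. 5-Fluorouracil served as the MTT standard.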
# [2] = system: HeLa; assay: Cytotoxicity against human HeLa cells after 48 hrs by MTT assay; type: functional, cell-based; in short: as §1
# [3] = system: PC-3; assay: Cytotoxicity against human PC3 cells after 48 hrs by MTT assay; type: functional, cell-based; settings: PC-3, 48 h; in short: as §1
# [4] = system: MDA-MB-231; assay: Cytotoxicity against human MDA-MB-231 cells after 48 hrs by MTT assay; type: functional, cell-based; settings: MDA-MB-231, 48 h; in short: as §1
# [5] = system: 4T1; assay: Cytotoxicity against mouse 4T1 cells after 48 hrs by MTT assay; type: functional, cell-based; settings: 4T1, 48 h; in short: as §1
# [6] = system: BT-549; assay: Cytotoxicity against human BT549 cells after 48 hrs by MTT assay; type: functional, cell-based; settings: BT-549, 48 h; in short: as §1
# [7] = system: MDA-MB-453; assay: Cytotoxicity against human MDA-MB-453 cells after 48 hrs by MTT assay; type: functional, cell-based; settings: MDA-MB-453, 48 h; in short: as §1
# [8] = system: HGC-27; assay: Cytotoxicity against human HGC27 cells after 48 hrs by MTT assay; type: functional, cell-based; settings: HGC-27, 48 h; in short: as §1
# [9] = system: A549; assay: Cytotoxicity against human A549 cells after 48 hrs by MTT assay; type: functional, cell-based; settings: A549, 48 h; in short: as §1
# [10] = system: DU-145; assay: Induction of apoptosis in human DU145 cells assessed as chromatin condensation at 8 uM after 48 hrs by acridine orange/ethidium bromide staining-based fluorescence microscopic analysis; type: functional, cell-based
# In short: (§2)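 Treated DU145 cells were double-stained with acridine orange and ethidium bromide and imaged by fluorescence microscopy. Acridine orange stains intact nuclei green; ethidium bromide stains nuclei of membrane-compromised cells red. Cells were scored for blebbing, chromatin condensation, shrinkage and apoptotic bodies versus control.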
# [11] = system: DU-145; assay: Cell cycle arrest in human DU145 cells assessed as accumulation at G2/M phase at 1 uM after 24 hrs by propidium iodide staining based FACS analysis (reference value: 16.38%); type: functional
# [12] = system: DU-145; assay: Induction of apoptosis in human DU145 cells assessed as loss of mitochondrial membrane potential after 24 hrs by JC1 staining-based fluorescence microscopic method; type: functional, cell-based
# In short: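 DU145 cells were treated at 2, 4 and 8 µM for 24 h and stained with JC-1. Orange aggregates mark polarised mitochondria and green monomers mark depolarised ones, imaged by fluorescence. JC-1 aggregate intensity was quantified by spectrofluorometry.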
# [13] = system: DU-145; assay: Induction of apoptosis in human DU145 cells assessed as cell detachment at 2 to 8 uM after 48 hrs by phase contrast microscopic method; type: functional, cell-based
# In short: (§3)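 Phase-contrast microscopy of DU145 cells treated at 2, 4 and 8 µM. Images were captured and scored against untreated control for cell detachment and nuclear shrinkage.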
# [14] = system: DU-145; assay: Cell cycle arrest in human DU145 cells assessed as accumulation at G0/G1 phase at 4 uM after 24 hrs by propidium iodide staining based FACS analysis (reference value: 64.1%); type: functional
# [15] = system: DU-145; assay: Induction of apoptosis in human DU145 cells assessed as membrane blebbing at 8 uM after 48 hrs by acridine orange/ethidium bromide staining-based fluorescence microscopic analysis; type: functional, cell-based; in short: as §2
# [16] = system: DU-145; assay: Cell cycle arrest in human DU145 cells assessed as accumulation at S phase at 1 uM after 24 hrs by propidium iodide staining based FACS analysis (reference value: 7.93%); type: functional
# [17] = system: DU-145; assay: Cell cycle arrest in human DU145 cells assessed as accumulation at G0/G1 phase at 1 uM after 24 hrs by propidium iodide staining based FACS analysis (reference value: 64.1%); type: functional
# [18] = system: DU-145; assay: Cell cycle arrest in human DU145 cells assessed as increase in accumulation at G0/G1 phase after 24 hrs by propidium iodide staining based FACS analysis; type: functional
# [19] = system: DU-145; assay: Induction of apoptosis in human DU145 cells assessed as formation of condensed nuclei at 2 to 8 uM after 24 hrs by DAPI staining based fluorescence microscopic method
# [20] = system: DU-145; assay: Cell cycle arrest in human DU145 cells assessed as accumulation at S phase at 2 uM after 24 hrs by propidium iodide staining based FACS analysis (reference value: 7.93%); type: functional
# [21] = system: DU-145; assay: Induction of apoptosis in human DU145 cells assessed as apoptotic body formation at 8 uM after 48 hrs by acridine orange/ethidium bromide staining-based fluorescence microscopic analysis; type: functional, cell-based; in short: as §2
# [22] = system: DU-145; assay: Cell cycle arrest in human DU145 cells assessed as accumulation at S phase at 8 uM after 24 hrs by propidium iodide staining based FACS analysis (reference value: 7.93%); type: functional
# [23] = system: DU-145; assay: Induction of apoptosis in human DU145 cells assessed as horse shoe shaped nuclei at 2 to 8 uM after 24 hrs by DAPI staining based fluorescence microscopic method
# [24] = species on record: Bos taurus; assay: Binding affinity to calf thymus DNA assessed as increase in viscosity at 5 uM by Rolling-ball viscometric method
# [25] = system: DU-145; assay: Induction of apoptosis in human DU145 cells assessed as increase in intracellular reactive oxygen species after 6 hrs by DCFDA dye based spectrofluorometeric method; type: functional, cell-based
# In short: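 Intracellular ROS in DU145 cells was measured by DCFDA fluorescence after 6 h of treatment at several doses. Comparators were N-acetyl cysteine pretreatment before compound and H2O2-treated cells. Values are mean ± SD of three independent experiments.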
# [26] = system: DU-145; assay: Induction of apoptosis in human DU145 cells assessed as nuclear shrinkage at 2 to 8 uM after 48 hrs by phase contrast microscopic method; type: functional, cell-based; in short: as §3
# [27] = system: DU-145; assay: Induction of apoptosis in human DU145 cells assessed as cell shrinkage at 8 uM after 48 hrs by acridine orange/ethidium bromide staining-based fluorescence microscopic analysis; type: functional; in short: as §2
# [28] = system: DU-145; assay: Cell cycle arrest in human DU145 cells assessed as accumulation at G0/G1 phase at 2 uM after 24 hrs by propidium iodide staining based FACS analysis (reference value: 64.1%); type: functional
# [29] = system: DU-145; assay: Cell cycle arrest in human DU145 cells assessed as accumulation at G2/M phase at 4 uM after 24 hrs by propidium iodide staining based FACS analysis (reference value: 16.38%); type: functional
# [30] = system: DU-145; assay: Cell cycle arrest in human DU145 cells assessed as accumulation at G0/G1 phase at 8 uM after 24 hrs by propidium iodide staining based FACS analysis (reference value: 64.1%); type: functional
# [31] = system: DU-145; assay: Cell cycle arrest in human DU145 cells assessed as accumulation at G2/M phase at 2 uM after 24 hrs by propidium iodide staining based FACS analysis (reference value: 16.38%); type: functional
# [32] = system: DU-145; assay: Cell cycle arrest in human DU145 cells assessed as accumulation at G2/M phase at 8 uM after 24 hrs by propidium iodide staining based FACS analysis (reference value: 16.38%); type: functional
# [33] = system: DU-145; assay: Cell cycle arrest in human DU145 cells assessed as accumulation at S phase at 4 uM after 24 hrs by propidium iodide staining based FACS analysis (reference value: 7.93%); type: functional
smiles,measurement,setting,value
COc1cc2cc(Cn3cc(COc4ccc(-c5ccccc5)cc4)nn3)c3cc(OC)c(OC)cc3c2cc1OC,pIC50,[1],< 4.70
same,pIC50,[2],< 4.70
same,pIC50,[3],4.90
same,pIC50,[4],< 4.70
same,pIC50,[5],4.97
same,pIC50,[6],< 4.70
same,pIC50,[7],< 4.70
same,pIC50,[8],< 4.70
same,pIC50,[9],< 4.70
C=CCc1ccc(OCc2cn(Cc3cc4cc(OC)c(OC)cc4c4cc(OC)c(OC)cc34)nn2)c(OC)c1,pIC50,[1],< 4.70
same,pIC50,[2],5.15
same,pIC50,[3],< 4.70
same,pIC50,[4],< 4.70
same,pIC50,[5],5.14
same,pIC50,[6],< 4.70
same,pIC50,[7],< 4.70
same,pIC50,[8],5.12
same,pIC50,[9],< 4.70
COc1cc2cc(Cn3cc(COc4ccc(OCc5ccccc5)cc4)nn3)c3cc(OC)c(OC)cc3c2cc1OC,pIC50,[1],< 4.70
same,pIC50,[2],4.68
same,pIC50,[3],< 4.70
same,pIC50,[4],< 4.70
same,pIC50,[5],5.03
same,pIC50,[6],4.84
same,pIC50,[7],< 4.70
same,pIC50,[8],5.02
same,pIC50,[9],< 4.70
COc1cc2cc(Cn3cc(CN4C(=O)c5cccc6cccc(c56)C4=O)nn3)c3cc(OC)c(OC)cc3c2cc1OC,Activity,[10],Active
same,Activity,[11],20.46%
same,Activity,[12],Dose-dependent effect
same,pIC50,[1],5.82
same,Activity,[13],Active
same,pIC50,[2],5.54
same,Activity,[14],80.37%
same,Activity,[15],Active
same,Activity,[16],4.4%
same,Activity,[17],71.1%
same,pIC50,[3],5.07
same,Activity,[18],Dose-dependent effect
same,Activity,[19],Active
same,pIC50,[4],5.38
same,pIC50,[5],5.38
same,Activity,[20],6.37%
same,Activity,[21],Active
same,Activity,[22],1.91%
same,Activity,[23],Active
same,Activity,[24],Active
same,pIC50,[6],5.43
same,Activity,[25],Dose-dependent effect
same,Activity,[26],Active
same,Activity,[27],Active
same,pIC50,[7],5.29
same,Activity,[28],73.32%
same,pIC50,[8],5.29
same,pIC50,[9],< 4.70
same,Activity,[29],11.7%
same,Activity,[30],88.62%
same,Activity,[31],16.71%
same,Activity,[32],7.64%
same,Activity,[33],5.37%
COc1cc2cc(Cn3cc(COc4c(Br)cccc4Br)nn3)c3cc(OC)c(OC)cc3c2cc1OC,pIC50,[1],< 4.70
same,pIC50,[2],5.29
same,pIC50,[3],4.85
same,pIC50,[4],< 4.70
same,pIC50,[5],5.13
same,pIC50,[6],< 4.70
same,pIC50,[7],< 4.70
same,pIC50,[8],5.44
same,pIC50,[9],< 4.70
COc1ccc2c3c(c4cc(OC)c(OC)cc4c2c1)C[C@H]1CCCN1C3 [(-)-ANTOFINE],pIC50,[4],7.92
COc1cc2cc(Cn3cc(CN4C(=O)c5ccccc5C4=O)nn3)c3cc(OC)c(OC)cc3c2cc1OC,pIC50,[1],5.59
same,pIC50,[2],4.90
same,pIC50,[3],5.12
same,pIC50,[4],4.93
same,pIC50,[5],4.95
same,pIC50,[6],< 4.70
same,pIC50,[7],< 4.70
same,pIC50,[8],5.12
same,pIC50,[9],< 4.70
COc1cc2cc(Cn3cc(CCO)nn3)c3cc(OC)c(OC)cc3c2cc1OC,pIC50,[1],< 4.70
same,pIC50,[2],4.76
same,pIC50,[3],< 4.70
same,pIC50,[4],< 4.70
same,pIC50,[5],< 4.70
same,pIC50,[6],< 4.70
same,pIC50,[7],< 4.70
same,pIC50,[8],4.85
same,pIC50,[9],< 4.70
